One may read the CC50 as the concentration giving 50% cytotoxicity. One may read the EC50 as the concentration giving half of the maximal effect.

Among the data in ChEMBL document CHEMBL1144182, “Antimicrobial and cytotoxic arylazoenamines. Part III: antiviral activity of selected classes of arylazoenamines” (Bioorg Med Chem, 2008) are CC50, EC50 and Activity values, retold here.

A short description of series [1]: Cytotoxicity against mock-infected human MT4 cells assessed as reduction in cell viability after 96 hrs by MTT assay. It counts as cell-based. The procedure, abridged: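 Exponentially growing MT-4 cells seeded at 1 × 10^5 cells/mL in RPMI-1640 with 10% FCS, penicillin and streptomycin, with or without serial compound dilutions. Incubated at 37 °C, 5% CO2; viability read by MTT after 96 h. CC50 is the concentration reducing mock-infected cell viability by 50%.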
(Tetrazolium dyes change colour on reduction, which living cells bring about.)

Series [2] is described as follows: Cytotoxicity against mock-infected MDBK cells assessed as reduction in cell viability after 96 hrs by MTT assay. It counts as cell-based, Bos taurus. Particulars: cattle. The procedure, abridged:
(§1)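 Cytotoxicity run in parallel with the antiviral assays. MDBK seeded at 6 × 10^5 and BHK at 1 × 10^6 cells/mL in maintenance medium with or without serial compound dilutions. Incubated 48–96 h at 37 °C, 5% CO2, then viability read by MTT. CC50 is the concentration reducing mock-infected cell viability by 50%.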

Series [3] has as its system Bovine viral diarrhea virus 1. Put plainly: Antiviral activity against BVDV infected in MDBK cells assessed as protection against virus-induced cytopathogenicity after 4 days by MTT assay. Particulars: Bovine viral diarrhea virus isolates and strains, 96 h. It counts as functional, organism-based. Summed up: (§2)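 MDBK (BVDV) or BHK-21 (YFV) cells were seeded at 3 × 10^4 or 5 × 10^4 cells/well respectively and grown overnight to confluent monolayers at 37 °C in 5% CO2. Monolayers were infected at m.o.i. 0.01 in serum-free medium. After 1 h, MEM Earle's with 1% FCS was added, with or without serial compound dilutions. After 3–4 days at 37 °C, viability was read by MTT. EC50 was taken as 50% protection from virus-induced cytopathogenicity.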
Background: Damage to the host cells serves as the signal in cytopathic effect assays.

Series [4] is described as follows: Cytotoxicity against mock-infected BHK cells assessed as reduction in cell viability after 96 hrs by MTT assay. It counts as cell-based, Mesocricetus auratus. Particulars: hamster. Summed up: as §1
Series [5] has as its system Yellow fever virus. Put plainly: Antiviral activity against YFV infected in BHK21 cells assessed as protection against virus-induced cytopathogenicity after 4 days by MTT assay. It counts as functional, organism-based. Particulars: BHK-21, 96 h. The procedure, abridged: as §2
Series [6] in a line: Cytotoxicity against mock-infected african green monkey Vero76 cells assessed as reduction in cell viability after 96 hrs by MTT assay. It counts as cell-based, Vero. Particulars: chlorocebus sabaeus.
The test system of series [7] is Coxsackievirus B2. Put plainly: Antiviral activity against CVB2 infected in Vero76 cells assessed as reduction in virus plaque formation after 4 days by MTT assay. It counts as functional, organism-based. Particulars: Enterovirus B, Vero 76, 96 h.
Series [8] relates to Respiratory syncytial virus. Put plainly: Antiviral activity against RSV infected in Vero76 cells assessed as reduction in virus plaque formation after 4 days by MTT assay. It counts as functional, organism-based. Particulars: human respiratory syncytial virus, Vero 76, 96 h.
Series [9] has as its system Poliovirus 1. The experiment in a line: Antiviral activity against Sb1 virus infected in Vero76 cells assessed as reduction in virus plaque formation after 4 days by MTT assay. It counts as functional, organism-based. Particulars: Enterovirus C, Sabin, Vero 76, 96 h.
Series [10] has as its system Human immunodeficiency virus 1. Put plainly: Antiviral activity against HIV1 infected in MT4 cells assessed as virus-induced cytopathogenicity after 4 days. It counts as functional, organism-based.
The subject of series [11] is Vaccinia virus. Put plainly: Antiviral activity against VV infected in Vero76 cells assessed as reduction in virus plaque formation after 4 days by MTT assay. It counts as functional, organism-based. Particulars: Orthopoxvirus vaccinia; Vero 76.
Series [12] deals with Vesicular stomatitis virus. The experiment in a line: Antiviral activity against VSV infected in Vero76 cells assessed as reduction in virus plaque formation after 4 days by MTT assay. It counts as functional, organism-based. Particulars: Vero 76.

Calls of active or inactive are those of the source. The rule behind the calls is not given here. Where only a bound is given, the exact number is not on record here.

Regarding `C(/N=N/c1ccccc1)=C1/CCCN1Cc1ccccc1`, the CC50 at 96 h in series [1] turned out to be 22 µM; in series [2], 74 µM; in series [4] it was 31 µM; in series [6] it was 87 µM. Also, the EC50 in [3] is > 74 µM; in series [5], > 31 µM; in series [7] it was 16 µM; in series [8] it was 30 µM; in series [9], > 87 µM. Besides, the result in series [10], in series [11] and in [12] was inactive.
With `CC(=O)c1ccc(N2CCN(/C=C/N=N/c3ccccc3)CC2)cc1`, the CC50 at 96 h turned out to be 21 µM in series [1], 8 µM in series [2], 49 µM in series [4] and 11 µM in [6]. In addition, the EC50 in [3] is > 8 µM; in [5], > 49 µM; in series [7] it was > 11 µM; in series [8], 0.9 µM; in [9] it was > 11 µM. Besides, the result in [10], in series [11] and in [12] was inactive.
Consider `FC(F)(F)c1cccc(/N=N\C2=C3CCCCN3CCC2)c1`, for which the CC50 at 96 h in series [1] is 4 µM; in series [2], 8 µM; in [4] it was 40 µM; in series [6], > 100 µM. For the same compound, the EC50 was > 8 µM in [3]; > 40 µM in series [5]; 21 µM in series [7]; > 100 µM in series [8]; > 100 µM in series [9]. Besides, the result in [10], in [11] and in series [12] was inactive.
Turning to `Cc1ccc(/N=N/C2=CN(C)CCC2)cc1`, the CC50 at 96 h was > 100 µM in series [1], > 100 µM in series [2], > 100 µM in [4] and 71 µM in series [6]. Moreover, the EC50 in series [3] was > 100 µM; in series [5], > 100 µM; in series [7], > 71 µM; in series [8], > 71 µM; in [9] it was 25 µM. In addition, the outcome in series [10], in series [11] and in series [12] was inactive.
For `Clc1ccc(/N=N\C2=C3CCCCN3CCC2)cc1`, the CC50 at 96 h in series [1] is 42 µM; in series [2], 60 µM; in series [4] it was 69 µM; in series [6], 80 µM. The EC50 is > 60 µM in series [3]; > 69 µM in series [5]; 19 µM in series [7]; 25 µM in series [8]; > 80 µM in series [9]. The outcome in series [10], in series [11] and in [12] was inactive.
In the case of `CN1CCC/C1=C\N=N\c1c(F)c(F)c(F)c(F)c1F`, the CC50 at 96 h was 8 µM in series [1], > 100 µM in series [2], > 100 µM in series [4] and > 100 µM in [6]. For the same compound, the EC50 in [3] was > 100 µM; in [5], > 100 µM; in [7], > 100 µM; in series [8], 75 µM; in series [9], > 100 µM. Also, the result in series [10], in series [11] and in series [12] was inactive.
Turning to `c1ccc2c(N=NC3=C4CCCN4CCC3)nncc2c1`, the CC50 at 96 h in [1] was 52 µM; in [2] it was > 100 µM; in [4], > 100 µM; in series [6] it was > 100 µM. Moreover, the EC50 in series [3] was > 100 µM; in series [5], > 100 µM; in [7], > 100 µM; in [8], 7 µM; in [9], > 100 µM. In addition, the outcome in [10], in [11] and in series [12] was inactive.
For the compound `CN1C=C(/N=N/c2cccc3ccccc23)CCC1`, the CC50 at 96 h in series [1] is > 100 µM; in series [2], > 100 µM; in series [4], > 100 µM; in series [6], ≥ 100 µM. In addition, the EC50 in series [3] was 5 µM; in [5] it was > 100 µM; in [7], 76 µM; in series [8], > 100 µM; in series [9], > 100 µM. In addition, the result in series [10], in series [11] and in series [12] was inactive.
On to `Clc1ccc2c(/N=N/C3=C4CCCCN4CCC3)ccnc2c1`, for which the CC50 at 96 h was 15 µM in [1], 40 µM in series [2], 48 µM in [4] and 85 µM in [6]. The EC50 in series [3] was 5 µM; in [5], > 48 µM; in [7], 51 µM; in [8], > 85 µM; in series [9], > 85 µM. The result in series [10], in series [11] and in series [12] was inactive.
As to `CN1CCC/C1=C\N=N\c1cccc(C(F)(F)F)c1`, the CC50 at 96 h is 49 µM in series [1], 90 µM in series [2], 50 µM in series [4] and > 100 µM in series [6]. For the same compound, the EC50 is 21 µM in [3]; > 50 µM in [5]; > 100 µM in [7]; > 100 µM in series [8]; > 100 µM in series [9]. In addition, the outcome in series [10], in series [11] and in series [12] was inactive.
Consider `CN1C=C(/N=N/c2cccc([N+](=O)[O-])c2)CCC1`, for which the CC50 at 96 h in series [1] was > 100 µM; in [2], > 100 µM; in series [4], 95 µM; in series [6], > 100 µM. In addition, the EC50 in [3] is 0.8 µM; in [5], > 95 µM; in [7] it was > 100 µM; in series [8] it was > 100 µM; in series [9], > 100 µM. For the same compound, the outcome in [10], in series [11] and in series [12] was inactive.
As to `C(=C\N1CCOCC1)/N=N/c1ccccc1`, the CC50 at 96 h in [1] was 7 µM; in [2], 28 µM; in series [4] it was > 100 µM; in [6], 30 µM. Also, the EC50 in [3] was > 28 µM; in series [5], > 100 µM; in series [7] it was 7 µM; in series [8], 15 µM; in [9], > 30 µM. Besides, the outcome in series [10], in [11] and in [12] was inactive.
With `Clc1ccc(/N=N\C2=C3CCCN3CCC2)cc1Cl`, the CC50 at 96 h is 26 µM in [1], 67 µM in series [2], 61 µM in series [4] and > 100 µM in [6]. Also, the EC50 is > 67 µM in series [3]; > 61 µM in [5]; 30 µM in series [7]; > 100 µM in series [8]; 45 µM in series [9]. Also, the outcome in series [10], in [11] and in [12] was inactive.
